MrgX1 antagonist: antagonists of human MrgX1 receptor | Q96LB2 | MRGX1-HEK293 calcium flux, Fluo-4, BAM8-22 antagonism; hits give low values | B-score at 10 µM | 310,000 tested, 1.3% active | AID 588676;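 active = calcium-response B-score plate-corrected more than 3 library SD below zero, starting fluorescence within 5 deviations, no agonist response on first addition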;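 note: peak minus trough fluorescence over baseline after final BAM8-22 challenge near maximal dose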
Target sequence (Q96LB2 whole entry, looked up): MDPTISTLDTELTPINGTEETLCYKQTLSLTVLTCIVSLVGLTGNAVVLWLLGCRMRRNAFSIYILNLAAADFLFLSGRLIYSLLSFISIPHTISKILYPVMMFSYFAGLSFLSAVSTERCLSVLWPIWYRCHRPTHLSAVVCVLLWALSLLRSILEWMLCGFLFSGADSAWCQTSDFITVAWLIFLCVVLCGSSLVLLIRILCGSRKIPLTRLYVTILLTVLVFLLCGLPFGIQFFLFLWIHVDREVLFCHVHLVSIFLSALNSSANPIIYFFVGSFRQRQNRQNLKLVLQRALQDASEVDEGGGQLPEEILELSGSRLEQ
MrgX1 PAM: allosterically activates human MrgX1 receptor signaling; Q96LB2; MrgX1-HEK293, Fluo-4 calcium flux, FDSS; hits give high values; B-score at 10 µM; 310,000 tested, 0.63% active;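 active = plate-corrected calcium response at least 3 library SD above typical, normal starting fluorescence, not activating the receptor alone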;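 note: compound read alongside a low EC10 to EC30 dose of BAM8-22 agonist; peak minus trough fluorescence over baseline measured at the second addition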
RGS4 inh: inhibitors of human RGS4; 310,000 tested, 0.45% active; B-score at 10 µM; AID 463165; HEK293 M3R/RGS4 inducible, Fluo-4 calcium flux; hits give high values; triggered by carbachol at its EC20;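 active = B-score, a plate-corrected calcium signal, over three deviations above library mean, with baseline fluorescence within five deviations of library mean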;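 note: RGS4 expression induced by doxycycline in cells with stable M3 receptor; B-score is computed from the integrated fluorescence ratio over baseline after carbachol; higher B-score means a larger calcium signal and so more RGS4 inhibition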
Target sequence (P49798 whole entry, looked up): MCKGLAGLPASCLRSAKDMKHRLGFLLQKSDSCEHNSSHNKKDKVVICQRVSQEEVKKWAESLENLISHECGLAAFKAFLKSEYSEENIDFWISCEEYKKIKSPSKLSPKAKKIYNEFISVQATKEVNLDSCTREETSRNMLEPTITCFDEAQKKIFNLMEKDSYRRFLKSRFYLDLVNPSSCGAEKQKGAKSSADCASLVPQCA
MrgX1 ag: human MrgX1 receptor agonism, primary screen; Q96LB2; MrgX1-HEK293 cells, Fluo-4 calcium fluorescence, agonist mode; hits give high values; B-score at 10 µM; 310,000 tested, 0.44% active;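 active = calcium response B-score plate-corrected fluorescence ratio at least 3 library SD, with starting fluorescence B-score inside 5 SD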
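System: HEK293 cells stably expressing human MrgX1 receptor; Dosing: test compound in the initial addition of three; Schedule: overnight plating, then 30 min 37 °C plus 30 min room-temperature dye loading; Detection: kinetic calcium dye fluorescence, Fluo-4 NW; Controls: per-plate positive and negative controls for Z′ factor.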
RGS4 pot: potentiators or activators of RGS4; HEK293 M3R/inducible RGS4, carbachol calcium flux Fluo4; hits give low values; B-score at 10 µM; 310,000 tested, 0.92% active; AID 463111;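 active = B-score of the integrated calcium signal more than 4 SD below the library mean, with starting fluorescence not abnormally high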;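 note: negative B-score means reduced calcium response which marks RGS4 activation or potentiation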
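test system = HEK293 cells with stable M3R and inducible RGS4 | schedule = recording 10 s baseline at 1 Hz, 100 s post-agonist | technique = Fluo4-AM (2 µM) calcium-flux fluorescence, kinetic read | measure = Agonist-evoked peak-minus-minimum fluorescence over baseline, integrated ratio, B score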
RGS4 activ val: confirmation of RGS4 activators. HEK293 M3R/RGS4 inducible, carbachol calcium flux Fluo4. 1,100 tested, 89% active. AID 602282. shares compounds with RGS4 pot. inhibition, % at 10 µM;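 active = inhibition above 3 SD of the buffer control wells, cut at about 41% in these data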;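 note: signal is the integrated peak-minus-minimum Fluo4 fluorescence over baseline ratio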
RGS4 act ctr: RGS4 activator counter-screen hit in non-induced cells; shares compounds with RGS4 pot; HEK293 M3R non-induced RGS4, Fluo4 calcium flux; after carbachol challenge at its EC90; inhibition, % at 10 µM; 1,100 tested, 82% active; AID 602283;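 active = inhibition exceeding 3 SD of buffer-only control wells, cut at about 26% in these data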;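 note: percent drop in integrated peak-minus-baseline over baseline Fluo4 ratio after carbachol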
* marks the source's active call; other numbers are inactive results; i = inactive; / = no result given. A selection: hits, their analogues and other compounds. The true share with any hit is near 3.5%.

SMILES | MrgX1 antagonist | MrgX1 PAM | RGS4 inh | MrgX1 ag | RGS4 pot | RGS4 activ val | RGS4 act ctr
Cc1ccc(C(=O)NCCNS(=O)(=O)c2ccccc2)cn1 | i | i | i | i | i | / | /
Cc1cccc2nc(COc3ccc(Cl)c4cccnc34)cn12 | i | i | i | i | -10* | 0 | 84*
O=C(NCCc1ccccc1)C(=O)NCC1CCCN1S(=O)(=O)c1ccccc1 (stereo not given) | i | i | i | i | -9.6* | 68* | 26*
COc1ccc(OC)c(N=CC2=C(O)CC(C)(C)CC2=O)c1 | i | i | i | i | i | / | /
O=[N+]([O-])c1ccc(Nc2ccccc2)c2nonc12 | i | i | i | i | i | / | /
C/C(N)=C(/C#N)C(=O)COC(=O)c1ccc(C#N)cc1 | i | i | i | i | i | / | /
CCN(CC)S(=O)(=O)c1ccc(S(=O)(=O)N2CCCC(C(=O)NC3CC3)C2)cc1 (stereo not given) | i | i | i | i | i | / | /
Cc1ccccc1C(=O)NCCCNC(=O)c1ccco1 | i | i | i | i | i | / | /
COc1cccc(NC(=O)CN(C)C(=O)c2cc(-c3cccc(Br)c3)nc3ccccc23)c1 | i | i | i | i | -9.5* | 84* | 28*
CCN(CC)CCCN(C(=O)c1cccs1)c1nc(-c2ccc(OC)cc2)cs1 | i | i | i | i | -11* | 90* | 31*
CC1CCCN1CC#CC(O)(c1ccccc1)c1ccccc1 (stereo not given) | i | i | i | i | -7.9* | 90* | 92*
CN(C)c1cc(Nc2ccc(O)cc2)c([N+](=O)[O-])c2nonc12 | i | i | i | i | i | / | /
CCOc1ccc(S(=O)(=O)NC(C)C)cc1C(N)=O | i | i | i | i | i | / | /
O=C(NCC1CCCO1)c1ccc(COc2ccccc2)o1 (stereo not given) | i | i | i | i | i | / | /
CCOc1ccc(NC(=S)N(CCOC)C(C)c2ccco2)cc1 (stereo not given) | i | i | i | i | i | / | /
CC(CN1CCCCC1)OC(=O)C(C)(c1ccccc1)c1ccccc1 (stereo not given) | i | i | i | i | -7.9* | 90* | 54*
Cc1sc2ncnc(N3CCC(C(=O)Nc4nc(-c5cccs5)cs4)CC3)c2c1C | i | i | i | i | i | / | /
CSc1ccc(C(=O)C2CCCN(Cc3ccc(N4CCNC4=O)cc3)C2)cc1 (stereo not given) | i | i | i | i | -8* | 91* | 57*
S=C1N(c2ccccc2)C(c2ccc(Br)cc2)N2CCCN12 (stereo not given) | i | i | i | i | -11* | 94* | 90*
CN1C(=O)Cc2cc(S(=O)(=O)NCc3c(F)cccc3Cl)ccc21 | i | i | i | i | i | / | /
CCCCCCNS(=O)(=O)c1ccc(Cl)s1 | i | i | i | i | -10* | 43* | 84*
CN(c1ccccc1)S(=O)(=O)c1cccc(C(=O)NCCc2c[nH]c3ccccc23)c1 | i | i | i | i | -9.2* | 74* | 48*
COc1cccc(NC(=O)CN2C(=O)COc3ccc(S(=O)(=O)N4CCOCC4)cc32)c1 | i | i | i | i | i | / | /
CCCCCC(=O)NNC(=O)c1c(O)c2ccccc2n(CC)c1=O | i | i | i | i | i | / | /
Cc1ccc(S(=O)(=O)Nc2ccccn2)cc1[N+](=O)[O-] | i | i | i | i | i | / | /
SMILES | MrgX1 antagonist | MrgX1 PAM | RGS4 inh | MrgX1 ag | RGS4 pot | RGS4 activ val | RGS4 act ctr
Cc1cc(C)cc(NC(=O)C2CCCN2S(=O)(=O)c2ccc3c(c2)n(C)c(=O)c(=O)n3C)c1 (stereo not given) | i | i | i | i | i | / | /
CC(C)CC1CCCCC1OC(=O)C[N+]1(C)CCCCC1 (stereo not given) | i | i | i | i | -11* | 92* | 87*
O=C(O)c1ccc2nc3c(nc2c1)-c1ccccc1C3=O | i | i | i | i | -11* | 0 | 0
COc1cc(/C=N/c2oc(-c3ccccc3)cc2C#N)ccc1O | i | i | i | i | -7.8* | 0 | 0
COc1ccc(NC(=O)NCc2ccccn2)c(OC)c1 | i | i | i | i | i | / | /
CN(C(=O)c1ccc2c(c1)SC1=NS(=O)(=O)CCN12)C(c1ccccc1)c1ccccc1 | i | i | i | i | i | / | /
CCN(CC)CCOC(=O)C1(c2ccccc2)CCCC1 | i | i | i | i | -9.1* | 94* | 93*
COc1ccccc1N1CCN(Cc2nc(-c3ccc(F)cc3)oc2C)CC1 | i | i | i | i | i | / | /
CCCCS/C(=C(/C#N)C(N)=O)c1cc2c([nH]1)CCCC2 | i | i | i | i | -8.2* | 94* | 92*
O=C(COc1ccc([N+](=O)[O-])cc1)Nc1ccc(CN2CCOCC2)cc1 | i | i | i | i | i | / | /
COc1ccc(C)cc1S(=O)(=O)N1CCN(C(=O)c2ncoc2-c2ccc(C)cc2)CC1 | i | i | i | i | -8.2* | 82* | 32*
CCOC(=O)[C@@H]1[C@H]2COc3ccc(Br)cc3[C@@H]2N2C(=O)N(c3cccc(F)c3)C(=O)[C@@]12C | i | i | i | i | i | / | /
Cc1ccc(S(=O)(=O)N2CCCC2)s1 | i | i | i | i | i | / | /
O=C(Nc1ncc([N+](=O)[O-])s1)c1ccc2c(c1)OCO2 | i | i | i | i | i | / | /
CN1/C(=C\C(=O)Nc2ccc(Cl)cc2)C(C)(C)c2ccccc21 | i | i | i | i | -9.7* | 92* | 95*
O=C(OCC(=O)N1CCc2ccccc21)c1c2c(nc3ccccc13)CCCC2 | i | i | i | i | -9.1* | 80* | 84*
OCCC1CN(Cc2cnc(N3CCCC3)s2)CCN1C1CCCC1 (stereo not given) | i | i | i | i | -7.9* | 70* | 27*
c1ccc(Nc2ccc3c4c(cccc24)CC3)cc1 | i | i | i | i | i | / | /
Cc1cc(N)n(-c2ccc(S(N)(=O)=O)cc2[N+](=O)[O-])n1 | i | i | i | i | i | / | /
